The source made the active and inactive calls. No cut-off for these calls is given here.
Key:
Enterococcus faecalis = test: Antimicrobial activity against vancomycin-resistant Enterococcus faecalis ATCC 51299 by microbroth dilution assay; assay type: functional
Bacillus spizizenii = test: Antimicrobial activity against Bacillus subtilis ATCC 6633 by microbroth dilution assay; assay type: functional
Escherichia coli = test: Antimicrobial activity against Escherichia coli ATCC 25922 by microbroth dilution assay; assay type: functional
Klebsiella pneumoniae = test: Antimicrobial activity against Klebsiella pneumoniae ATCC 13883 by microbroth dilution assay; assay type: functional
Pseudomonas aeruginosa = test: Antimicrobial activity against Pseudomonas aeruginosa ATCC 27853 by microbroth dilution assay; assay type: functional
Candida albicans = test: Antimicrobial activity against Candida albicans ATCC 10231 by microbroth dilution assay; assay type: functional
Streptomyces scabiei [1] = test: Antimicrobial activity against Streptomyces scabies NRRL B 2795 at 25 ug/disk after 2 days by disk diffusion assay; assay type: functional
In short: (§1)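 S. scabies grown 5 days in liquid ISP2, diluted 1:10 in molten ISP2 agar. Paper discs carrying 25 μg compound (applied in 20 μL methanol) were set on a thin agar layer and overlaid with 10 mL of the seeded agar (double-layer method). Plates were incubated 2 days at 30 °C, and inhibition zone diameters were measured.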

Staphylococcus aureus = test: Antimicrobial activity against methicillin-resistant Staphylococcus aureus ATCC 43300 by microbroth dilution assay; assay type: functional
Vero = test: Cytotoxicity against African green monkey Vero cells at 150 uM after 72 hrs by MTT assay; assay type: cell-based; conditions: chlorocebus sabaeus, vero, 72 h, 150 µM
In short: (§2)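 Vero cells in MEM and HCT-116 cells in RPMI, each with 10% FBS, 1% penicillin–streptomycin and 1% Glutamax. Cells were seeded at 3.0 × 10^4 per well and left to adhere overnight. Medium was replaced, and compounds in DMSO were added to a final 150–0.1 μM. Cells were incubated 72 h at 37 °C in 4.5% CO2 (humidified), then viability was read by MTT.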

Streptomyces scabiei [2] = test: Antimicrobial activity against Streptomyces scabies LK 82 at 25 ug/disk after 2 days by disk diffusion assay; assay type: functional; in short: as §1
HCT16 = test: (§3) Cytotoxicity against human […] cells after 72 hrs by MTT assay; assay type: functional, cell-based; in short: as §2
Acinetobacter baumannii = test: Antimicrobial activity against Acinetobacter baumannii ATCC 19606 by microbroth dilution assay; assay type: functional; conditions: ATCC 19606 = CIP 70.34 = JCM 6841
Cryptococcus neoformans = test: Antimicrobial activity against Cryptococcus neoformans ATCC 66031 by microbroth dilution assay; assay type: functional
[3] = as §3; assay type: functional, cell-based; in short: as §2

Row | SMILES | MIC (Enterococcus faecalis) | MIC (Bacillus spizizenii) | MIC (Escherichia coli) | MIC (Klebsiella pneumoniae) | MIC (Pseudomonas aeruginosa) | MIC (Candida albicans) | Activity (Streptomyces scabiei [1]) | MIC (Staphylococcus aureus) | Activity (Vero) | Activity (Streptomyces scabiei [2]) | Activity (HCT16) | MIC (Acinetobacter baumannii) | MIC (Cryptococcus neoformans) | EC50 [3]
1 | COC(=O)c1cccc2nc3c(O[C@@H]4O[C@@H](C)[C@H](O)[C@@H](O)[C@H]4O)cccc3nc12 [SOPHENAZINE E] | > 25 µg/mL | > 25 µg/mL | > 25 µg/mL | > 25 µg/mL | > 25 µg/mL | > 25 µg/mL | inactive | > 25 µg/mL | Non-toxic | inactive | inactive | > 25 µg/mL | > 25 µg/mL | –
2 | C[C@@H]1O[C@@H](Oc2cccc3nc4c(O[C@@H]5O[C@@H](C)[C@H](O)[C@@H](O)[C@H]5O)cccc4nc23)[C@H](O)[C@H](O)[C@H]1O [SOPHENAZINE F] | > 25 µg/mL | > 25 µg/mL | > 25 µg/mL | > 25 µg/mL | > 25 µg/mL | > 25 µg/mL | inactive | > 25 µg/mL | – | inactive | – | > 25 µg/mL | > 25 µg/mL | 45 µM
3 | CNc1ccc(C(=O)O[C@@H]2O[C@@H](C)[C@H](O)[C@@H](O)[C@H]2O)cc1 | > 25 µg/mL | > 25 µg/mL | > 25 µg/mL | > 25 µg/mL | > 25 µg/mL | > 25 µg/mL | inactive | > 25 µg/mL | – | inactive | – | > 25 µg/mL | > 25 µg/mL | –
4 | C[C@@H]1O[C@@H](Oc2cccc3nc4c(C(=O)O)cccc4nc23)[C@H](O)[C@H](O)[C@H]1O [IZUMINOSIDE A] | > 25 µg/mL | > 25 µg/mL | > 25 µg/mL | > 25 µg/mL | > 25 µg/mL | > 25 µg/mL | inactive | > 25 µg/mL | Non-toxic | inactive | inactive | > 25 µg/mL | > 25 µg/mL | –
5 | C[C@@H]1O[C@@H](OC(=O)c2ccc(O)cc2)[C@H](O)[C@H](O)[C@H]1O | > 25 µg/mL | > 25 µg/mL | > 25 µg/mL | > 25 µg/mL | > 25 µg/mL | > 25 µg/mL | inactive | > 25 µg/mL | – | inactive | – | > 25 µg/mL | > 25 µg/mL | –
6 | C[C@@H]1O[C@@H](OC(=O)c2cccc3nc4c(C(=O)O)cccc4nc23)[C@H](O)[C@H](O)[C@H]1O [IZUMINOSIDE C] | > 25 µg/mL | > 25 µg/mL | > 25 µg/mL | > 25 µg/mL | > 25 µg/mL | > 25 µg/mL | inactive | > 25 µg/mL | Non-toxic | inactive | inactive | > 25 µg/mL | > 25 µg/mL | –

From ChEMBL document CHEMBL2331235, “Solphenazines A-F, glycosylated phenazines from Streptomyces sp. strain DL-93” (J Nat Prod, 2013)
